Calls of active or inactive are those of the source. The rule behind the calls is not given here.
Key:
HeLa = assay: Antiproliferative activity against human HeLa cells after 48 hrs by resazurin reduction assay; assay type: functional, cell-based
How it was run: (§1)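 Cells seeded at 8,000/well; adherent lines trypsinized and given 24 h at 37 °C in 5% CO2 before drug, media replaced with drug dilutions or vehicle. Drug exposure 48 h, then 0.1% resazurin added for 4-24 h. Fluorescence 530/590 nm, expressed as % of untreated, and IC50 from log(inhibitor) vs response fit. Mean ± SEM, ≥3 independent experiments, ≥3 wells each.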

HuT78 = assay: Antiproliferative activity against human HUT78 cells after 48 hrs by resazurin reduction assay; assay type: functional, cell-based; details: HuT78, 48 h; how it was run: as §1
Jurkat [1] = assay: Induction of DNA modifying activity in human Jurkat cells assessed as tail extent moments at 10 uM under aerobic condition by alkaline comet assay in presence of 100 uM H2O2
How it was run: (§2)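 Jurkat cells at 1 x 10^5/mL were exposed to drug or PBS for 1 h at 37 °C in 5% CO2 (hypoxic arm in an N2/CO2 chamber). They then received 100 µM H2O2 in PBS for 20 min at 4 °C. Cells were embedded in agarose and lysed overnight, unwound at pH >13 for 20 min, electrophoresed at 20 V for 30 min at 4 °C, and stained with SYBR Green. Tail extent moment (tail length x tail DNA) was measured from ≥50 cells over two experiments.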

T47D = assay: Antiproliferative activity against human T47D cells after 48 hrs by resazurin reduction assay; assay type: functional, cell-based; how it was run: as §1
Jurkat [2] = assay: Antiproliferative activity against human Jurkat T cells in hypoxic condition after 48 hrs by resazurin reduction assay; assay type: functional, cell-based
How it was run: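 Jurkat cells held in a chamber purged 15 min with 95% N2/5% CO2, sealed, and incubated 1 h at 37 °C. Drug was diluted in N2/CO2-sparged PBS and added, then the chamber was purged again for 15 min and kept sealed at 37 °C for the assay. Resazurin readout was 530/590 nm, with IC50 from log(inhibitor) vs response fit.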

Jurkat [3] = assay: Induction of DNA modifying activity in human Jurkat cells assessed as increase in DNA-protein crosslink at 100 uM under aerobic condition by K-SDS assay (reference value: 4.5. +/- 1.5%); assay type: cell-based
How it was run: (§3)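 Jurkat cells (2 x 10^5) treated 1.5 h at 37 °C in complete RPMI-1640, aerobic or in sealed 95% N2/5% CO2 chamber. Lysed in 2% SDS/Tris pH 7.5; KCl precipitation, three 65 °C wash rounds, proteinase K 55 °C 3 h. Protein-linked and free DNA quantified by SYBR Green against standard; %DPC = linked/(linked+free) x100. Mean ± SEM, three experiments (n=9).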

Jurkat [4] = assay: Induction of DNA modifying activity in human Jurkat cells assessed as tail extent moments at 10 uM under hypoxic condition by alkaline comet assay in presence of 100 uM H2O2; how it was run: as §2
Jurkat [5] = assay: Induction of DNA modifying activity in human Jurkat cells assessed as increase in amount of crosslink DNA at 10 uM for 1 hr under aerobic condition by Hoechst-33342 staining based fluorescence assay
How it was run: (§4)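 Jurkat cells (~5-6 x 10^6) were exposed to drug or PBS for 1 h (aerobic, or in a sealed 95% N2/5% CO2 chamber) before DNA isolation. DNA (3,750 ng) was mixed with Hoechst 33342 in 0.5x TE, ex/em 360/460 nm, read before and after 5 min at 96-98 °C, 5 min ice, and 5 min room temperature. Crosslinked fraction was taken against a dye-only control and converted to crosslinks/fragment = -ln(1-X). Two isolations, each in triplicate.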

HepG2 = assay: Antiproliferative activity against human HepG2 cells after 48 hrs by resazurin reduction assay; assay type: functional, cell-based; details: HepG2, 48 h; how it was run: as §1
Jurkat [6] = assay: Antiproliferative activity against human Jurkat T cells after 48 hrs by resazurin reduction assay; assay type: functional, cell-based; how it was run: as §1
HL-60 = assay: Antiproliferative activity against human HL60 cells after 48 hrs by resazurin reduction assay; assay type: functional, cell-based; details: HL-60, 48 h; how it was run: as §1
Jurkat [7] = assay: Induction of DNA modifying activity in human Jurkat cells assessed as increase in amount of crosslink DNA at 10 uM for 1 hr under hypoxic condition by Hoechst-33342 staining based fluorescence assay; how it was run: as §4
Jurkat [8] = assay: Induction of DNA modifying activity in human Jurkat cells assessed as DNA-protein crosslink at 100 uM under hypoxic condition by K-SDS assay; assay type: cell-based; how it was run: as §3
[9] = Stability of the compound in methanol assessed as retention time by HPLC analysis; assay type: physicochemical
Jurkat [10] = assay: Induction of DNA modifying activity in human Jurkat cells assessed as increase in H2O2-induced DNA strand break at 10 uM under aerobic condition by alkaline comet assay in presence of H2O2; assay type: cell-based; how it was run: as §2
[11] = Stability of the compound in DMEM media assessed as compound remaining at 250 uM after 5 hrs by HPLC analysis; assay type: physicochemical; details: read-out: Stability
How it was run: (§5)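 Stock in DMSO added to DMEM with 10% FBS and pen/strep to 250 µM final, then filtered. Injected every 15 min onto a phenyl column with detection at 254 and 480 nm. Mobile phase was acetonitrile (A) and pH 7.2 Tris (B) at 1.0 mL/min, 15 min gradient from 30% A to 70% A.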

[12] = Stability of the compound in DMEM media assessed as compound remaining at 250 uM after 2 hrs by HPLC analysis; assay type: physicochemical; details: read-out: Stability; how it was run: as §5
[13] = Stability of the compound in DMEM media assessed as compound remaining at 250 uM after 7 hrs by HPLC analysis; assay type: physicochemical; details: read-out: Stability; how it was run: as §5
[14] = Stability of the compound in DMEM media assessed as compound remaining at 250 uM after 49 hrs by HPLC analysis; assay type: physicochemical; details: read-out: Stability; how it was run: as §5
[15] = Stability of the compound in DMEM media assessed as compound remaining at 213 uM after 1 hr by HPLC analysis; assay type: physicochemical; details: read-out: Stability
[16] = Stability of the compound in DMEM media assessed as compound remaining at 213 uM after 1.5 hrs by HPLC analysis; assay type: physicochemical; details: read-out: Stability
[17] = Stability of the compound in DMEM media assessed as compound remaining at 213 uM after 2 hrs by HPLC analysis; assay type: physicochemical; details: read-out: Stability
[18] = Stability of the compound in DMEM media assessed as compound remaining at 213 uM after 0.5 hrs by HPLC analysis; assay type: physicochemical; details: read-out: Stability

Compound | IC50 (HeLa) [nM] | IC50 (HuT78) [nM] | Activity (Jurkat [1]) | IC50 (T47D) [nM] | IC50 (Jurkat [2]) [nM] | Activity (Jurkat [3]) [%] | Activity (Jurkat [4]) | Activity (Jurkat [5]) | IC50 (HepG2) [nM] | IC50 (Jurkat [6]) [nM] | IC50 (HL-60) [nM] | Activity (Jurkat [7]) | Activity (Jurkat [8]) | Activity (Jurkat [10]) | also measured
CO[C@@]12[C@H](COC(N)=O)C3=C(C(=O)C(C)=C(N)C3=O)N1C[C@@H]1N[C@@H]12 [MITOMYCIN] | 1870 | 66 | 96 | 17000 | 303 | 7.8 | 87 | Active | 2940 | 578 | 410 | Active | inactive | – | –
CC1=CC(=O)c2c(COC(N)=O)c3n(c2C1=O)C[C@H]1[C@@H]3N1C (some centres undefined) | 525 | 24 | 0.26 | 225 | 4 | 17 | 0.32 | 0.55 | 342 | 8 | 30 | 0.51 | 41.9% | Active | Retention_time [9]: 3.6 min; remaining at 5 h, 250 µM [11]: 78%; remaining at 2 h, 250 µM [12]: 89%; remaining at 7 h, 250 µM [13]: 72%; remaining at 49 h, 250 µM [14]: 18%
CN1[C@@H]2c3c(COC(N)=O)c4c(n3C[C@@H]21)C(=O)C=CC4=O (some centres undefined) | 6210 | 131 | 0.49 | 9290 | 3960 | 17 | 3.6 | Active | 7870 | 4160 | 2030 | – | inactive | Active | remaining at 1 h, 213 µM [15]: 25%; remaining at 1.5 h, 213 µM [16]: 14%; remaining at 2 h, 213 µM [17]: 8%; remaining at 0.5 h, 213 µM [18]: 50%

Source: ChEMBL document CHEMBL3627673, “Modification of cellular DNA by synthetic aziridinomitosenes” (Bioorg Med Chem, 2015)
